Data published in the RNAGym collection of RNA variant scans (doi:10.1126/science.aae0568).
Variants at the floor of the assay were thinned out.

B1: tRNA (parent)
chain: GUUCCGUUGGCGUAAUGGUAACGCGUCUCCCUCCUAAGGAGAAGACUGCGGGUUCGAGUCCCGUACGGAACG

Variants of: B1
Test: yeast fitness relative to wild type (ratio to wild type); higher = fitter; tRNA-Arg(CCU), competitive growth, 37 C, YPD
Summary of the method: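 Amplicons of the tRNA-Arg(CCU) gene were sequenced, 100-nucleotide paired-end, from the start population and from each end population of a pooled yeast competition. The competition, in six parallel replicates, lasted 24 hours in YPD at 37°C. Fitness relative to wild type was calculated from changes in genotype frequencies. Genotypes had to have ≥ 100 starting reads, and estimates < 0.5 were set to 0.5.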

Going from GUUCCGUUGGCGUAAUGGUAACGCGUCUCCGUGCUAAGCAGAAGACUGCGGGUUCGAGUCCCGUACGGAACG [C31G C33G G39C] to GUUCCGUUGGCGUAAUGGUAACGCGUCUCCGUCCUAAGGAGAAGACUACGGGUUCGAGUCCCGUACGGAACG [C31G G48A], the yeast fitness rises from 0.508 to 0.925.

GUUCCGUUGGCGUAAUGGUAACGCGUCUCCGUCCUAAAGAGAAGACUGCGGGUUCGAGUCCCUUACGGAACG [C31G G38A G63U] and GUUCCGUUGGCGUAAUGGUAACGCGUCUCCGUCCUAAGGAGAAGACUGCGGGUUCGAGUCUCGUACGAAACG [C31G C61U G68A] cannot be ordered by yeast fitness: ≤ 0.5 for the first, ≤ 0.5 for the second.

Compared with GUUCCGUUGGCGUAAUGGUAACGCGUCUCCGUCCUAAGGAGAAAACUGCGGGUUCGAGUCCCGUACGGAACG [C31G G44A], GUUCCGUUGGCGUAAUGGUAACGCGUCUCCGUCUUAAAGAGAAGACUGCGGGUUCGAGUCCCGUACGGAACG [C31G C34U G38A] is lower in yeast fitness: 1.07 for the first, 0.53 for the second.

GUUCCGUUGGCGUAAUGGUAACGCGUCUCCGUGCUAAGGAGAAGACUGCGGGUUCGAGUCCCGUACGGAUCG [C31G C33G A70U] and GUUCCGUUGGCGUAAUGGUAACGCGUCUCCGUGCUAAGGAGAAGACUGUGGGUUCGAGUGCCGUAAGGAACG [C31G C33G C49U C60G C66A] cannot be ordered by yeast fitness: ≤ 0.5 for the first, ≤ 0.5 for the second.

Compared with GUUCCGUUGGCGUAAUGGUAACGCGUCUCCGUGUUAAGGAGAAGACUGCGGGUUCGAGUCCCGUACGAAACG [C31G C33G C34U G68A], GUUCCGUUGGCGUAAUGGUAACGCGUCUCCGUCCUAAGGAGAAGACUGCAGGUUCGAGUCCCGUACGGAACG [C31G G50A] is higher in yeast fitness: 0.603 for the first, 0.837 for the second.

Compared with GUUCCGUUGGCGUAAUGGUAACGCGUCUCCGUCCUAAGGAGAAGACUGCCGGUUCGAGUCCCGUACGGAACG [C31G G50C], GUUCCGUUGGCGUAAUGGUAACGCGUCUCCGUCUUAAGGAGAAGACUGCGGGUUUGAAUCUCGUACGGAACG [C31G C34U C55U G58A C61U] is lower in yeast fitness: 0.738 for the first, 0.586 for the second.

Compared with GUUCCGUUGGCGUAAUGGUAACGCGUCUCCGUCCUAAAGAGAAGACUGCGGGUUCGAGUCCCGUACGGAACG [C31G G38A], GUUCCGUUGGCGUAAUGGUAACGCGUCUCCGUCCUAACGAGAAGACUGCGGGUUCGAGUCCCGUACGGAACG [C31G G38C] is higher in yeast fitness: 0.802 for the first, 0.826 for the second.

First: GUUCCGUUGGCGUAAUGGUAACGCGUCUCCGUCCUAAGGAGAAGAGUGCGGGUUCGAGUCCCGUACGGAACG [C31G C46G]
Second: GUUCCGUUGGCGUAAUGGUAACGCGUCUCCGUCCUAAGGAGAAGACUGCGGGUUCGAGUCCCGUAGGGGACG [C31G C66G A69G]
The yeast fitness of the first is higher: 1.04 for the first, 0.545 for the second.

Compared with GUUCCGUUGGCGUAAUGGUAACGCGUCUCCGUACUAAGGAGAAGACUGCGGGUUCGAGUCCCGUACGGAACG [C31G C33A], GUUCCGUUGGCGUAAUGGUAACGCGUCUCCGUCUUAAGGCGAAGACUGCGGGUUCGAGUCCCGUAAGGAACG [C31G C34U A40C C66A] is lower in yeast fitness: 0.678 for the first, ≤ 0.5 for the second.

GUUCCGUUGGCGUAAUGGUAACGCGUCUCCGUCCUAAGGAGAACACUGCGGGCUCGAGUCCCGUUCGGAACG [C31G G44C U53C A65U] and GUUCCGUUGGCGUAAUGGUAACGCGUCUCCGUCCUAAGGAGAAGACUGGGGGUUCGAGUCCUGUACCGAACG [C31G C49G C62U G67C] cannot be ordered by yeast fitness: ≤ 0.5 for the first, ≤ 0.5 for the second.

Going from GUUCCGUUGGCGUAAUGGUAACGCGUCUCCGUCGUAAGGAGAAGACUGCGGGUUCGAGUCCCGUACGGAACG [C31G C34G] to GUUCCGUUGGCGUAAUGGUAACGCGUCUCCGUCCUAAGGAGAAGACUGCGGGUUCGAGUCCCGUAAGGAACG [C31G C66A], the yeast fitness rises from 0.629 to 0.702.

GUUCCGUUGGCGUAAUGGUAACGCGUCUCCGUCUUAAGGAGAAGAUUGCGGGUUCAAGUCCUGUACGGAACG [C31G C34U C46U G56A C62U] and GUUCCGUUGGCGUAAUGGUAACGCGUCUCCGUACUAAGGAGAAGACUCCGGGUUCGAGUCCCGUACGGAACG [C31G C33A G48C] cannot be ordered by yeast fitness: ≤ 0.5 for the first, ≤ 0.5 for the second.

Compared with GUUCCGUUGGCGUAAUGGUAACGCGUCUCCGUCCUAAGGACAAGACUGCGGGUUCGAGUCCCGUACGGAACG [C31G G41C], GUUCCGUUGGCGUAAUGGUAACGCGUCUCCGUCCUAAGGAGAAGACUGCGGGUUCGAGUCUCGUACAGAACG [C31G C61U G67A] is lower in yeast fitness: 0.696 for the first, ≤ 0.5 for the second.

First: GUUCCGUUGGCGUAAUGGUAACGCGUCUCCGUCCUAAGGAGAAGACUGCGGGUUCGAGUCCCGUUCCGAACG [C31G A65U G67C]
Second: GUUCCGUUGGCGUAAUGGUAACGCGUCUCCGUCUUAAGGAGAAGACUGCGGGUUCGAGUCCCGUACUGAACG [C31G C34U G67U]
The yeast fitness of the first is higher: 0.567 for the first, ≤ 0.5 for the second.

Compared with GUUCCGUUGGCGUAAUGGUAACGCGUCUCCGUCUUAAGGAGAAGACUGCGGGUUCAACUCCCGUACGGAACG [C31G C34U G56A G58C], GUUCCGUUGGCGUAAUGGUAACGCGUCUCCGUCUUAAGGAGUAGACUGCGGGUUCGAGUCCCGUACGGAACG [C31G C34U A42U] is higher in yeast fitness: ≤ 0.5 for the first, 0.612 for the second.

Compared with GUUCCGUUGGCGUAAUGGUAACGCGUCUCCGUCCUAAGAAGAAGACUGCGGGUUCGAGUCCCGUACGGAGCG [C31G G39A A70G], GUUCCGUUGGCGUAAUGGUAACGCGUCUCCGUCCUAAGGAGAAGAGUGCGGGUUCGAGUCGCGUACGGUACG [C31G C46G C61G A69U] is lower in yeast fitness: 0.553 for the first, ≤ 0.5 for the second.

GUUCCGUUGGCGUAAUGGUAACGCGUCUCCGUCUUAAGGAGUAGACUGCGGGUUCGAGUCCCGUACGGACCG [C31G C34U A42U A70C] and GUUCCGUUGGCGUAAUGGUAACGCGUCUCCGUCCUAAGGACAAGACUGCCGGUUCGAGUUCCGUACGGCACG [C31G G41C G50C C60U A69C] cannot be ordered by yeast fitness: ≤ 0.5 for the first, ≤ 0.5 for the second.

Compared with GUUCCGUUGGCGUAAUGGUAACGCGUCUCCGUCCUAAGGAGAAGAAUGCGGGUUCGAGUCCCCUUCGGAACG [C31G C46A G63C A65U], GUUCCGUUGGCGUAAUGGUAACGCGUCUCCGUUCUACGGAGAAGACUGCGGGUUCGAGUCCCGUACGGAUCG [C31G C33U A37C A70U] is lower in yeast fitness: 0.509 for the first, ≤ 0.5 for the second.

Compared with GUUCCGUUGGCGUAAUGGUAACGCGUCUCCGUUCUAAGGAGCAGACUGCGGGUUCGAGUCCCGUAGGGAACG [C31G C33U A42C C66G], GUUCCGUUGGCGUAAUGGUAACGCGUCUCCGUACUAAGGAGAAGACUGUGGGUGCGAGUCCCGUUCGGAACG [C31G C33A C49U U54G A65U] is higher in yeast fitness: ≤ 0.5 for the first, 0.597 for the second.
